# Results from ChEMBL document CHEMBL5113451, “Discovery of 2-thiobenzimidazoles as noncovalent inhibitors of SARS-CoV-2 main protease” (Bioorg Med Chem Lett, 2022).
# pIC50: −log10 of the molar value.
# Molecular target: T1, Replicase polyprotein 1ab (Severe acute respiratory syndrome coronavirus 2, UniProt P0DTD1)
# Assay: Inhibition of His6-tagged SARS-CoV-2 main protease expressed in Escherichia coli BL21 (DE3) using DABCYL-KTSAVLQ1SGFRKM-E(EDANS)-NH2 as substrate preincubated for 15 mins followed by substrate addition by FRET analysis
# Outline: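 Inhibitor preincubated 15 min at 30 °C, then dabcyl-edans substrate added. Fluorescence followed at 90 s intervals. […] Three independent experiments.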
row,SMILES,pIC50
1,COc1cc2c(cc1Cl)nc(SCC(=O)N1CCOC1=O)n2Cc1ccccc1,4.28
2,O=C(CSc1nc2cc(Cl)c(O)cc2n1Cc1ccccc1)N1CCOC1=O,4.45
3,Cc1ccc2c(c1)nc(SC(Cc1ccccc1)C(=O)N1CCOC1=O)n2Cc1ccccc1 (configuration not stated),4.44
4,O=C(CSc1nc2cc(Cl)ccc2n1Cc1ccccc1)N1CCOC1=O,4.21
5,CC(C)(C)c1ccc2c(c1)nc(SC(Cc1ccccc1)C(=O)N1CCOC1=O)n2Cc1ccccc1 (configuration not stated),4.53
6,O=C1OCCN1C(=O)C(Cc1ccco1)Sc1nc2cc(Cl)c(Cl)cc2n1Cc1ccccc1 (configuration not stated),4.51
7,COc1ccc2nc(SC(Cc3ccco3)C(=O)N3CCOC3=O)n(Cc3ccccc3)c2c1 (configuration not stated),4.27
8,O=C1OCCN1C(=O)C(Cc1ccco1)Sc1nc2cc(Cl)ccc2n1Cc1ccccc1 (configuration not stated),4.83
9,COc1cc2c(cc1Cl)nc(SC(Cc1ccco1)C(=O)N1CCOC1=O)n2Cc1ccccc1 (configuration not stated),4.56
10,O=C(CSc1nc2cc(Cl)c(Cl)cc2n1Cc1ccccc1)N1CCOC1=O,4.53
11,Cc1ccc2c(c1)nc(SC(Cc1ccccc1)C(=O)N1CCNC1=O)n2Cc1ccccc1 (configuration not stated),4.49
12,O=C1NCCN1C(=O)C(Cc1ccccc1)Sc1nc2cc(Cl)ccc2n1Cc1ccccc1 (configuration not stated),4.52
13,CC(C)(C)c1ccc2c(c1)nc(SCC(=O)N1CCOC1=O)n2Cc1ccccc1,4.45
14,O=C(CSc1nc2cc(Cl)ccc2n1Cc1ccccc1)N1CCNC1=O,4.62
15,O=C1OCCN1C(=O)C(Cc1ccccc1)Sc1nc2cc(Cl)ccc2n1Cc1ccccc1 (configuration not stated),4.57
16,O=C1OCCN1C(=O)C(Cc1ccco1)Sc1nc2ccc(Cl)cc2n1Cc1ccccc1 (configuration not stated),4.28
17,O=C1OCCN1C(=O)C(Cc1ccco1)Sc1nc2cc(Cl)c(O)cc2n1Cc1ccccc1 (configuration not stated),4.34
18,O=C1OCCN1C(=O)C(Cc1ccco1)Sc1nc2ccc(O)cc2n1Cc1ccccc1 (configuration not stated),4.25

# Molecular target: T1, Replicase polyprotein 1ab
# Assay: Inhibition of His6-tagged SARS-CoV-2 main protease expressed in Escherichia coli BL21 (DE3) using DABCYL-KTSAVLQ1SGFRKM-E(EDANS)-NH2 as substrate preincubated for 15 mins followed by substrate addition in presence of Triton-X by FRET analysis
row,SMILES,pIC50
1,COCCn1c(C(=O)NCC(O)c2ccccc2)nc2ccccc2c1=O (configuration not stated),4.27
2,O=C(CSc1nc2cc(Cl)ccc2n1Cc1ccccc1)N1CCNC1=O,4.62

# Molecular target: Replicase polyprotein 1ab (Severe acute respiratory syndrome coronavirus 2) (UniProt P0DTD1)
# Assay: Inhibition of His6-tagged SARS-CoV-2 main protease expressed in Escherichia coli BL21 (DE3) assessed as residual enzyme activity using DABCYL-KTSAVLQ1SGFRKM-E(EDANS)-NH2 as substrate at 50 uM preincubated for 15 mins followed by substrate addition by FRET analysis
# Outline: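 Compound at 50 µM preincubated 15 min at 30 °C before dabcyl-edans peptide added. Fluorescence read every 90 s for about 2.5 h, baseline subtracted.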
row,SMILES,Activity
1,COCCn1c(C(=O)NCC(O)c2ccccc2)nc2ccccc2c1=O (configuration not stated),50%
2,O=C(CSc1nc2cc(Cl)ccc2n1Cc1ccccc1)N1CCNC1=O,50%
